# Tests used:
# [1] = test system: Escherichia coli; assay: Antibacterial activity against Escherichia coli DH5alpha carrying ampC gene of Acinetobacter genomosp. 3 isolate 69 by Etest method; type: functional
# Outline: (§1)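 E. coli DH5α expressing the AG3 isolate ampC gene, PCR-amplified (high-fidelity system, 28 cycles) and cloned into BamHI/HindIII sites of pBGS18 (kanamycin marker) under the CTX-M-14 β-lactamase promoter. Grown at 37°C in LB, with kanamycin 50 µg/ml when needed. β-Lactam MICs determined by Etest per the manufacturer's instructions.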
# [2] = test system: Acinetobacter pittii; assay: Antibacterial activity against Acinetobacter genomosp. 3 isolate 109 by Etest method; type: functional
# Outline: (§2)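 MICs for AG3 clinical isolates were read by Etest following the manufacturer's instructions. Isolates were stored at –80°C in 10% Brucella glycerol broth before testing.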
# [3] = test system: Acinetobacter pittii; assay: Antibacterial activity against Acinetobacter genomosp. 3 isolate 20 by Etest method; type: functional; outline: as §2
# [4] = test system: Escherichia coli; assay: Antibacterial activity against Escherichia coli DH5alpha carrying ampC gene of Acinetobacter genomosp. 3 isolate 14 by Etest method; type: functional; outline: as §1
# [5] = test system: Acinetobacter pittii; assay: Antibacterial activity against Acinetobacter genomosp. 3 isolate 103 by Etest method; type: functional; outline: as §2
# [6] = test system: Escherichia coli; assay: Antibacterial activity against Escherichia coli DH5alpha carrying ampC gene of Acinetobacter genomosp. 3 isolate 109 by Etest method; type: functional; outline: as §1
# [7] = test system: Acinetobacter pittii; assay: Antibacterial activity against Acinetobacter genomosp. 3 isolate 60 by Etest method; type: functional; outline: as §2
# [8] = test system: Acinetobacter pittii; assay: Antibacterial activity against Acinetobacter genomosp. 3 isolate 65 by Etest method; type: functional; outline: as §2
# [9] = test system: Acinetobacter pittii; assay: Antibacterial activity against Acinetobacter genomosp. 3 isolate 90 by Etest method; type: functional; outline: as §2
# [10] = test system: Acinetobacter pittii; assay: Antibacterial activity against Acinetobacter genomosp. 3 isolate 67 by Etest method; type: functional; outline: as §2
# [11] = test system: Escherichia coli; assay: Antibacterial activity against Escherichia coli DH5alpha carrying ampC gene of Acinetobacter genomosp. 3 isolate 20 by Etest method; type: functional; outline: as §1
# [12] = test system: Acinetobacter pittii; assay: Antibacterial activity against Acinetobacter genomosp. 3 isolate 56 by Etest method; type: functional; outline: as §2
# [13] = test system: Escherichia coli; assay: Antibacterial activity against Escherichia coli DH5alpha carrying ampC gene of Acinetobacter genomosp. 3 isolate 103 by Etest method; type: functional; outline: as §1
# [14] = test system: Acinetobacter pittii; assay: Antibacterial activity against Acinetobacter genomosp. 3 isolate 21 by Etest method; type: functional; outline: as §2
# [15] = test system: Acinetobacter pittii; assay: Antibacterial activity against Acinetobacter genomosp. 3 isolate 195 by Etest method; type: functional; outline: as §2
# [16] = test system: Escherichia coli; assay: Antibacterial activity against Escherichia coli DH5alpha by Etest method; type: functional
# Outline: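 E. coli DH5α host strain, grown at 37°C in LB medium. MICs of β-lactams determined by Etest following the manufacturer's instructions.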
# [17] = test system: Acinetobacter pittii; assay: Antibacterial activity against Acinetobacter genomosp. 3 isolate 243 by Etest method; type: functional; outline: as §2
# [18] = test system: Acinetobacter pittii; assay: Antibacterial activity against Acinetobacter genomosp. 3 isolate 128 by Etest method; type: functional; outline: as §2
# [19] = test system: Acinetobacter pittii; assay: Antibacterial activity against Acinetobacter genomosp. 3 isolate 14 by Etest method; type: functional; outline: as §2
# [20] = test system: Escherichia coli; assay: Antibacterial activity against Escherichia coli DH5alpha carrying ampC gene of Acinetobacter genomosp. 3 isolate 56 by Etest method; type: functional; outline: as §1
# [21] = test system: Escherichia coli; assay: Antibacterial activity against Escherichia coli DH5alpha carrying ampC gene of Acinetobacter genomosp. 3 isolate 65 by Etest method; type: functional; outline: as §1
# [22] = test system: Acinetobacter pittii; assay: Antibacterial activity against Acinetobacter genomosp. 3 isolate 52 by Etest method; type: functional; outline: as §2
# [23] = test system: Acinetobacter pittii; assay: Antibacterial activity against Acinetobacter genomosp. 3 isolate 69 by Etest method; type: functional; outline: as §2
# [24] = test system: Escherichia coli; assay: Antibacterial activity against Escherichia coli DH5alpha carrying ampC gene of Acinetobacter genomosp. 3 isolate 195 by Etest method; type: functional; outline: as §1
# [25] = test system: CO/N=C(\C(=O)N[C@@H]1C(=O)N2C(C(=O)O)=C(COC(C)=O)CS[C@H]12)c1csc(N)n1; assay: (§3) Activity of Acinetobacter genomosp. 3 isolate 65 ADC-14; settings: Acinetobacter pittii
# Outline: (§4)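 AmpC genes from AG3 clinical isolates were cloned into pGEX-6P-1 and expressed as GST fusions. The mature enzyme was purified free of GST, giving a 43 kDa SDS-PAGE band of 95% purity. Kinetics were read spectrophotometrically at 25°C in PBS with 20 mg/liter BSA, three repeats. For poor substrates, Km was taken as Ki in competitive assays with Centa as reporter substrate. Vmax came from the Michaelis-Menten equation at six times Km antibiotic.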
# [26] = test system: CC(=O)OCC1=C(C(=O)O)N2C(=O)[C@@H](NC(=O)Cc3cccs3)[C@H]2SC1; assay: as §3; settings: Acinetobacter pittii; outline: as §4
# [27] = test system: C[C@H]1[C@H](NC(=O)/C(=N\OC(C)(C)C(=O)O)c2csc(N)n2)C(=O)N1S(=O)(=O)O; assay: as §3; settings: Acinetobacter pittii; outline: as §4
# [28] = test system: CO[C@@]1(NC(=O)Cc2cccs2)C(=O)N2C(C(=O)O)=C(COC(N)=O)CS[C@@H]21; assay: as §3; settings: Acinetobacter pittii; outline: as §4
# [29] = test system: CC(C)(O/N=C(\C(=O)N[C@@H]1C(=O)N2C(C(=O)[O-])=C(C[n+]3ccccc3)CS[C@H]12)c1csc(N)n1)C(=O)O; assay: as §3; settings: Acinetobacter pittii; outline: as §4
# [30] = test system: CO/N=C(\C(=O)N[C@@H]1C(=O)N2C(C(=O)O)=C(COC(N)=O)CS[C@H]12)c1ccco1; assay: as §3; settings: Acinetobacter pittii; outline: as §4
# [31] = test system: CO/N=C(\C(=O)N[C@@H]1C(=O)N2C(C(=O)O)=C(COC(C)=O)CS[C@H]12)c1csc(N)n1; assay: (§5) Ratio of Kcat to Km for Acinetobacter genomosp. 3 isolate 65 ADC-14; settings: Acinetobacter pittii; outline: as §4
# [32] = test system: CC(=O)OCC1=C(C(=O)O)N2C(=O)[C@@H](NC(=O)Cc3cccs3)[C@H]2SC1; assay: as §5; settings: Acinetobacter pittii; outline: as §4
# [33] = test system: CO[C@@]1(NC(=O)Cc2cccs2)C(=O)N2C(C(=O)O)=C(COC(N)=O)CS[C@@H]21; assay: as §5; settings: Acinetobacter pittii; outline: as §4
# [34] = test system: CC(C)(O/N=C(\C(=O)N[C@@H]1C(=O)N2C(C(=O)[O-])=C(C[n+]3ccccc3)CS[C@H]12)c1csc(N)n1)C(=O)O; assay: as §5; settings: Acinetobacter pittii; outline: as §4
# [35] = test system: CO/N=C(\C(=O)N[C@@H]1C(=O)N2C(C(=O)O)=C(COC(N)=O)CS[C@H]12)c1ccco1; assay: as §5; settings: Acinetobacter pittii; outline: as §4
Compound,MIC [1],MIC [2],MIC [3],MIC [4],MIC [5],MIC [6],MIC [7],MIC [8],MIC [9],MIC [10],MIC [11],MIC [12],MIC [13],MIC [14],MIC [15],MIC [16],MIC [17],MIC [18],MIC [19],MIC [20],other results
C[C@@H](O)[C@H]1C(=O)N2C(C(=O)O)=C(SCCNC=N)C[C@H]12 [IMIPENEM ANHYDROUS],0.19 µg/mL,0.19 µg/mL,1 µg/mL,0.125 µg/mL,0.75 µg/mL,0.12 µg/mL,0.25 µg/mL,0.19 µg/mL,0.38 µg/mL,0.19 µg/mL,0.023 µg/mL,0.19 µg/mL,0.125 µg/mL,0.38 µg/mL,0.19 µg/mL,0.125 µg/mL,0.19 µg/mL,0.12 µg/mL,0.25 µg/mL,0.19 µg/mL,MIC [21]: 0.19 µg/mL; MIC [22]: 0.25 µg/mL; MIC [23]: 0.25 µg/mL
CCN1CCN(C(=O)N[C@@H](C(=O)N[C@@H]2C(=O)N3[C@@H]2SC(C)(C)[C@@H]3C(=O)O)c2ccccc2)C(=O)C1=O [PIPERACILLIN],3 µg/mL,16 µg/mL,24 µg/mL,4 µg/mL,24 µg/mL,4 µg/mL,24 µg/mL,16 µg/mL,12 µg/mL,16 µg/mL,4 µg/mL,12 µg/mL,4 µg/mL,24 µg/mL,24 µg/mL,0.38 µg/mL,32 µg/mL,12 µg/mL,16 µg/mL,3 µg/mL,MIC [24]: 4 µg/mL; MIC [21]: 4 µg/mL; MIC [22]: 12 µg/mL; MIC [23]: 16 µg/mL
ADC-14 protein (Acinetobacter genomosp. 3) (from UniProt Q0VTR6),–,–,–,–,–,–,–,–,–,–,–,–,–,–,–,–,–,–,–,–,Km [25]: 0.08 µM; kcat [25]: 0.004 s⁻¹; Km [26]: 6.73 µM; kcat [26]: 56.5 s⁻¹; Km [27]: 6.01 µM; Km [28]: 0.02 µM; kcat [28]: 0.02 s⁻¹; Km [29]: 26.1 µM; kcat [29]: 0.01 s⁻¹; Km [30]: 0.02 µM; kcat [30]: 0.01 s⁻¹; kcat/Km [31]: 48200 M⁻¹ s⁻¹; kcat/Km [32]: 8.4e+06 M⁻¹ s⁻¹; kcat/Km [33]: 941000 M⁻¹ s⁻¹; kcat/Km [34]: 380 M⁻¹ s⁻¹; kcat/Km [35]: 529000 M⁻¹ s⁻¹

# — ChEMBL document CHEMBL1649124, “Genetic variability among ampC genes from acinetobacter genomic species 3” (Antimicrob Agents Chemother, 2009)
